# Measurements taken from ChEMBL document CHEMBL1681713, “Lead detoxification activities and ADMET hepatotoxicities of a class of novel 5-(1-carbonyl-L-amino-acid)-2,2-dimethyl-[1,3]dithiolane-4-carboxylic acids” (Bioorg Med Chem Lett, 2011).
# Legend:
# Brain [1] = test: Toxicity in mouse assessed as effect on iron level in brain per gram of organ at 0.4 mmol/kg, ip qd for 5 days; format: organism-based; settings: in vivo, 120 h
# Femur = test: Detoxification activity against lead-induced toxicity in mouse assessed as reduction lead level in femurs per gram of organ at 0.4 mmol/kg, ip qd for 5 days measured 24 hrs last post dose by synchrotron X-ray fluorescence analysis; format: functional
# How it was run: (§1)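 Lead-loaded mice were given normal saline vehicle (negative control) or test agent at 0.2, 0.4 or 0.6 mmol/kg. Lead was measured in liver, kidney, left femur and brain and reported as mean ± SD µg Pb/g organ against the NS group.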
# Brain [2] = test: Detoxification activity against lead-induced toxicity in mouse assessed as reduction lead level in brain per gram of organ at 0.4 mmol/kg, ip qd for 5 days measured 24 hrs last post dose by synchrotron X-ray fluorescence analysis; format: functional; how it was run: as §1
# Kidney [3] = test: Detoxification activity against lead-induced toxicity in mouse assessed as reduction lead level in kidney per gram of organ at 0.4 mmol/kg, ip qd for 5 days measured 24 hrs last post dose by synchrotron X-ray fluorescence analysis; format: functional; how it was run: as §1
# Liver [4] = test: Detoxification activity against lead-induced toxicity in mouse assessed as reduction lead level in liver per gram of organ at 0.4 mmol/kg, ip qd for 5 days measured 24 hrs last post dose by synchrotron X-ray fluorescence analysis; format: functional; how it was run: as §1
# [5] = Detoxification activity against lead-induced toxicity in mouse assessed as reduction lead level in feces at 0.4 mmol/kg, ip qd for 5 days measured 24 hrs last post dose by synchrotron X-ray fluorescence analysis; format: functional
# How it was run: (§2)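 Lead-loaded mice were given normal saline vehicle, DL-penicillamine or NaDMS (positive controls), or test agent, each at 0.4 mmol/kg; n = 12 per group. Lead was measured in feces and urine and reported as mean ± SD µg Pb/g excrement against the NS group.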
# [6] = Detoxification activity against lead-induced toxicity in mouse assessed as reduction lead level in urine at 0.4 mmol/kg, ip qd for 5 days measured 24 hrs last post dose by synchrotron X-ray fluorescence analysis; format: functional; how it was run: as §2
# Brain [7] = test: Toxicity in mouse assessed as effect on copper level in brain per gram of organ at 0.4 mmol/kg, ip qd for 5 days; format: organism-based; settings: in vivo, 120 h
# Brain [8] = test: Toxicity in mouse assessed as effect on zinc level in brain per gram of organ at 0.4 mmol/kg, ip qd for 5 days; format: organism-based; settings: in vivo, 120 h
# Brain [9] = test: Toxicity in mouse assessed as effect on manganese level in brain per gram of organ at 0.4 mmol/kg, ip qd for 5 days; format: organism-based; settings: in vivo, 120 h
# Brain [10] = test: Toxicity in mouse assessed as effect on calcium level in brain per gram of organ at 0.4 mmol/kg, ip qd for 5 days; format: organism-based; settings: in vivo, 120 h
# Liver [11] = test: Toxicity in mouse assessed as effect on iron level in liver per gram of organ at 0.4 mmol/kg, ip qd for 5 days; format: organism-based; settings: in vivo, 120 h
# Liver [12] = test: Toxicity in mouse assessed as effect on copper level in liver per gram of organ at 0.4 mmol/kg, ip qd for 5 days; format: organism-based; settings: in vivo, 120 h
# Liver [13] = test: Toxicity in mouse assessed as effect on zinc level in liver per gram of organ at 0.4 mmol/kg, ip qd for 5 days; format: organism-based; settings: in vivo, 120 h
# Liver [14] = test: Toxicity in mouse assessed as effect on manganese level in liver per gram of organ at 0.4 mmol/kg, ip qd for 5 days; format: organism-based; settings: in vivo, 120 h
# Liver [15] = test: Toxicity in mouse assessed as effect on calcium level in liver per gram of organ at 0.4 mmol/kg, ip qd for 5 days; format: organism-based; settings: in vivo, 120 h
# Kidney [16] = test: Toxicity in mouse assessed as effect on iron level in kidney per gram of organ at 0.4 mmol/kg, ip qd for 5 days; format: organism-based; settings: in vivo, 120 h
# Kidney [17] = test: Toxicity in mouse assessed as effect on copper level in kidney per gram of organ at 0.4 mmol/kg, ip qd for 5 days; format: organism-based; settings: in vivo, 120 h
# Kidney [18] = test: Toxicity in mouse assessed as effect on zinc level in kidney per gram of organ at 0.4 mmol/kg, ip qd for 5 days; format: organism-based; settings: in vivo, 120 h
# Kidney [19] = test: Toxicity in mouse assessed as effect on manganese level in kidney per gram of organ at 0.4 mmol/kg, ip qd for 5 days; format: organism-based; settings: in vivo, 120 h
# Kidney [20] = test: Toxicity in mouse assessed as effect on calcium level in kidney per gram of organ at 0.4 mmol/kg, ip qd for 5 days; format: organism-based; settings: in vivo, 120 h
# Mus musculus = test: Toxicity in mouse assessed as change in bodyweight at 0.4 mmol/kg, ip qd for 5 days; format: organism-based; settings: in vivo, 120 h
# How it was run: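 Lead-loaded mice were given normal saline vehicle or test agent at 0.4 mmol/kg. Body weights were recorded and compared with the NS group to assess growth.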
# [21] = Apparent permeability from apical to basolateral side of human Caco2 cells at 4 mM up to 120 mins by HPLC analysis; format: ADME, cell-based; settings: Caco-2
# How it was run: (§3)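 Permeability measured across Caco-2 cell monolayers.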
# [22] = Apparent permeability from basolateral to apical side of human Caco2 cells at 4 mM up to 120 mins by HPLC analysis; format: ADME, cell-based; settings: Caco-2; how it was run: as §3
# Caco-2 = test: Efflux ratio of permeability […] in human Caco2 cells at 4 mM up to 120 mins by HPLC analysis; format: ADME, cell-based; settings: caco-2, 2 h, 4000 µM; how it was run: as §3
SMILES,Activity (Brain [1]),Activity (Femur),Activity (Brain [2]),Activity (Kidney [3]),Activity (Liver [4]),Activity [5],Activity [6],Activity (Brain [7]),Activity (Brain [8]),Activity (Brain [9]),Activity (Brain [10]),Activity (Liver [11]),Activity (Liver [12]),Activity (Liver [13]),Activity (Liver [14]),Activity (Liver [15]),Activity (Kidney [16]),Activity (Kidney [17]),Activity (Kidney [18]),Activity (Kidney [19]),further results
CC(C)C[C@H](NC(=O)C1SC(C)(C)SC1C(=O)O)C(=O)O (some centres undefined),57.49 µg/g,16.33 µg/g,1.44 µg/g,7.32 µg/g,3.64 µg/g,3.99 µg/g,3.44 µg/g,2.6 µg/g,32.49 µg/g,0.7 µg/g,69.29 µg/g,153.8 µg/g,3.59 µg/g,37.88 µg/g,1.41 µg/g,59.8 µg/g,93.02 µg/g,3.65 µg/g,26.99 µg/g,1.41 µg/g,Activity (Kidney [20]): 76.48 µg/g; Activity (Mus musculus): 29.7 g
CC[C@H](C)[C@H](NC(=O)C1SC(C)(C)SC1C(=O)O)C(=O)O (some centres undefined),56.49 µg/g,14.32 µg/g,1.42 µg/g,6.49 µg/g,5 µg/g,4.1 µg/g,2.42 µg/g,2.48 µg/g,33 µg/g,0.75 µg/g,69 µg/g,152.94 µg/g,3.73 µg/g,36.79 µg/g,1.34 µg/g,59.96 µg/g,92.98 µg/g,3.54 µg/g,27.41 µg/g,1.44 µg/g,"Papp A→B at 2 h, 4000 µM [21]: 14.2 ×10⁻⁶ cm/s; Papp B→A at 2 h, 4000 µM [22]: 4.91 ×10⁻⁶ cm/s; Ratio (Caco-2): 2.9; Activity (Kidney [20]): 75.99 µg/g; Activity (Mus musculus): 30.6 g"
CC1(C)SC(C(=O)O)C(C(=O)N[C@@H](CC(N)=O)C(=O)O)S1 (some centres undefined),57.5 µg/g,16.62 µg/g,0.58 µg/g,7.06 µg/g,3.99 µg/g,4.71 µg/g,2.12 µg/g,2.58 µg/g,34.95 µg/g,0.69 µg/g,71.3 µg/g,153.07 µg/g,3.74 µg/g,37.92 µg/g,1.38 µg/g,60.41 µg/g,94.84 µg/g,3.72 µg/g,28.13 µg/g,1.42 µg/g,"Papp A→B at 2 h, 4000 µM [21]: 16.6 ×10⁻⁶ cm/s; Papp B→A at 2 h, 4000 µM [22]: 5.15 ×10⁻⁶ cm/s; Ratio (Caco-2): 3.23; Activity (Kidney [20]): 76.36 µg/g; Activity (Mus musculus): 31.3 g"
CSCC[C@H](NC(=O)C1SC(C)(C)SC1C(=O)O)C(=O)O (some centres undefined),56.6 µg/g,13.71 µg/g,0.91 µg/g,6.36 µg/g,3.51 µg/g,4.35 µg/g,2.26 µg/g,2.41 µg/g,33.66 µg/g,0.73 µg/g,70.51 µg/g,153.33 µg/g,3.59 µg/g,36.78 µg/g,1.39 µg/g,59.64 µg/g,93.88 µg/g,3.65 µg/g,27.79 µg/g,1.37 µg/g,"Papp A→B at 2 h, 4000 µM [21]: 15.7 ×10⁻⁶ cm/s; Papp B→A at 2 h, 4000 µM [22]: 5.05 ×10⁻⁶ cm/s; Ratio (Caco-2): 3.11; Activity (Kidney [20]): 77.39 µg/g; Activity (Mus musculus): 30 g"
CC1(C)SC(C(=O)O)C(C(=O)N[C@@H](CO)C(=O)O)S1 (some centres undefined),56.47 µg/g,14.7 µg/g,1.05 µg/g,6.43 µg/g,3.21 µg/g,4.41 µg/g,2.83 µg/g,2.39 µg/g,34.09 µg/g,0.78 µg/g,68.08 µg/g,153.39 µg/g,3.73 µg/g,37 µg/g,1.37 µg/g,59.65 µg/g,93.69 µg/g,3.73 µg/g,28.1 µg/g,1.42 µg/g,Activity (Kidney [20]): 75.89 µg/g; Activity (Mus musculus): 31.5 g
CC1(C)SC(C(=O)O)C(C(=O)NCC(=O)O)S1 (centres undefined),57.03 µg/g,20.82 µg/g,1.39 µg/g,6.68 µg/g,3.29 µg/g,4.53 µg/g,2.07 µg/g,2.5 µg/g,34.31 µg/g,0.74 µg/g,71.4 µg/g,154.3 µg/g,3.58 µg/g,36.35 µg/g,1.29 µg/g,60.01 µg/g,94.4 µg/g,3.62 µg/g,27.68 µg/g,1.31 µg/g,Activity (Kidney [20]): 76.17 µg/g; Activity (Mus musculus): 30.4 g
CC1(C)SC(C(=O)O)C(C(=O)O)S1 (centres undefined),56.6 µg/g,15.47 µg/g,1.42 µg/g,7.12 µg/g,4.02 µg/g,4.57 µg/g,1.93 µg/g,2.42 µg/g,34.54 µg/g,0.7 µg/g,71.33 µg/g,152.9 µg/g,3.61 µg/g,36.66 µg/g,1.36 µg/g,58.87 µg/g,95.1 µg/g,3.4 µg/g,28 µg/g,1.3 µg/g,"Papp A→B at 2 h, 4000 µM [21]: 13.7 ×10⁻⁶ cm/s; Papp B→A at 2 h, 4000 µM [22]: 4.68 ×10⁻⁶ cm/s; Ratio (Caco-2): 2.91; Activity (Kidney [20]): 75.94 µg/g; Activity (Mus musculus): 29 g"
O=C([O-])C(S)C(S)C(=O)[O-].[Na+].[Na+] (centres undefined),–,14.31 µg/g,1.72 µg/g,6.23 µg/g,4.75 µg/g,4.59 µg/g,1.79 µg/g,–,–,–,–,–,–,–,–,–,–,–,–,–,"Papp A→B at 2 h, 4000 µM [21]: 11 ×10⁻⁶ cm/s; Papp B→A at 2 h, 4000 µM [22]: 10 ×10⁻⁶ cm/s; Ratio (Caco-2): 1.1"
CC(C)(S)C(N)C(=O)O (racemic) [DL-PENICILLAMINE],–,14.99 µg/g,1.61 µg/g,7.24 µg/g,3.52 µg/g,3.26 µg/g,1.94 µg/g,–,–,–,–,–,–,–,–,–,–,–,–,–,"Papp A→B at 2 h, 4000 µM [21]: 13.1 ×10⁻⁶ cm/s; Papp B→A at 2 h, 4000 µM [22]: 11.5 ×10⁻⁶ cm/s; Ratio (Caco-2): 1.14"
